Published values collected from several papers.
Protocols differ between the studies behind these lines.
RPS6KA6: Ribosomal protein S6 kinase alpha-6 (RPS6KA6, Homo sapiens, UniProt Q9UK32)
RPS6KA6 C-terminal kinase domain: Ribosomal protein S6 kinase alpha-6, C-terminal kinase domain (RPS6KA6, Homo sapiens, UniProt Q9UK32)
RPS6KA6 N-terminal kinase domain: Ribosomal protein S6 kinase alpha-6, N-terminal kinase domain (RPS6KA6, Homo sapiens, UniProt Q9UK32)

Compound	target	read-out	action	method	tested at	measurement	value
Cc1sc(C(=O)NC2COC2)cc1-n1cc(NC(=O)Nc2c(F)cccc2Cl)cn1	RPS6KA6	enzyme activity	inhibitor	–	10 µM	remaining activity	116%
N#CCCc1ccc2c(c1)-c1[nH]c3ccc([N+](=O)[O-])cc3c1CC(=O)N2	RPS6KA6	cell-free assay	–	–	0.5 µM	remaining signal	13.4%
Cn1nc(C(=O)NCc2ccc(C(=O)O)cc2)cc1-c1ccc2[nH]ccc2c1	RPS6KA6 C-terminal kinase domain	cell-free assay	–	competition with immobilised ligand	0.1 µM	remaining binding	85%
Cc1ccc(Nc2nccc(N(C)c3ccc4c(C)n(C)nc4c3)n2)cc1S(N)(=O)=O	RPS6KA6	enzyme activity	inhibitor	–	0.5 µM	remaining activity	96.8%
CNC(=O)c1cc(Oc2ccc(NC(=O)Nc3ccc(Cl)c(C(F)(F)F)c3)cc2)ccn1	RPS6KA6	enzyme activity	inhibitor	–	0.3 µM	inhibition	-29%
Cn1c2c(c3ccc(Cl)c(Cl)c31)C(C#N)C(C)(C)NC2=O (centres unmarked)	RPS6KA6	thermal stability	–	DSF	10 µM	ΔTm	2.6 °C
CO[C@@H](C)c1c(Nc2ccc([C@@H](N(C)C(=O)C3CCS(=O)(=O)CC3)C(F)(F)F)cc2)cnc2cc(Cl)nn12	RPS6KA6 C-terminal kinase domain	cell-free assay	–	competition with immobilised ligand	1 µM	remaining binding	98%
CCOc1cc(-c2nncn2C)ccc1Nc1ncc2cc(C)nc(NCC(C)(C)C)c2n1	RPS6KA6	enzyme activity	inhibitor	FRET	1 µM	inhibition	24%
O=C(Nc1cnn(-c2csc(C(=O)NC3COC3)c2)c1)Nc1c(F)cccc1Cl	RPS6KA6	enzyme activity	inhibitor	–	5 µM	remaining activity	92.2%
Nc1ncnc2occ(-c3ccc(NC(=O)Nc4cc(C(F)(F)F)ccc4F)cc3)c12	RPS6KA6 N-terminal kinase domain	cell-free assay	inhibitor	–	20 µM	remaining signal	5.5%
CC(C)(C)c1nc2c(s1)c1nc(N)ncc1c1ccc(NS(=O)(=O)c3c(F)cccc3F)c(F)c12	RPS6KA6	enzyme activity	inhibitor	radiometric	1 µM	remaining activity	97%
Cc1nccc(COC(=O)N2C[C@@H]3[C@@H](CNC(=O)c4ccc5[nH]nnc5c4)[C@@H]3C2)n1	RPS6KA6 N-terminal kinase domain	cell-free assay	–	competition with immobilised ligand	1 µM	remaining binding	100%
Cc1ccc(C(=O)Nc2ccc(CN3CCN(C)CC3)c(C(F)(F)F)c2)cc1C#Cc1cnc2cccnn12	RPS6KA6	enzyme activity	inhibitor	–	23.5 nM	activity vs control	84%
O=C1NC(=O)c2cc(Nc3ccc(F)cc3)c(Nc3ccc(F)cc3)cc21	RPS6KA6	cell-free assay	–	–	0.5 µM	remaining signal	97.4%
F[C@@H]1CCN(c2nccc(-c3cnn4ncccc34)n2)C1	RPS6KA6 N-terminal kinase domain	binding	–	competition with immobilised ligand	1 µM	remaining binding	82%
O=C(N[C@H]1CCCCC/C=C\C2C[C@@]2(C(=O)O)NC(=O)[C@@H]2C[C@@H](Oc3ccncc3)CN2C1=O)OC1CCCC1 (some centres unmarked)	RPS6KA6 N-terminal kinase domain	binding	–	competition with immobilised ligand	1 µM	remaining binding	60%
Cn1c2c(c3ccc(Cl)c(Cl)c31)C(C#N)C1(CCOCC1)NC2=O (centres unmarked)	RPS6KA6	thermal stability	–	DSF	10 µM	ΔTm	0.1 °C
c1cnn2ncc(-c3ccnc(N4CCC45COC5)n3)c2c1	RPS6KA6 N-terminal kinase domain	binding	–	competition with immobilised ligand	1 µM	remaining binding	58%

Compound	target	read-out	action	method	tested at	measurement	value
CS(=O)(=O)N1CCCC(NC(=O)[C@H](CCC2CCCCC2)NC(=O)c2ccc(CNC(=O)c3cnc4ccccn34)cc2)C1 (some centres unmarked)	RPS6KA6 N-terminal kinase domain	cell-free assay	–	competition with immobilised ligand	0.1 µM	remaining binding	97%
CN(CCCC(F)(F)F)c1nccc(-c2cnn3ncccc23)n1	RPS6KA6 N-terminal kinase domain	binding	–	competition with immobilised ligand	1 µM	remaining binding	100%
Cn1c2c(c3ccc(Cl)c(Cl)c31)C(C#N)C1(CCCCC1)NC2=O (racemic)	RPS6KA6	thermal stability	–	DSF	10 µM	ΔTm	0 °C
Cc1nc(C2CCN(C(=O)c3ccc(OC(F)(F)F)cc3N)CC2)c2ncc(N3CCN(C)CC3)cc2n1	RPS6KA6 C-terminal kinase domain	cell-free assay	–	competition with immobilised ligand	1 µM	remaining binding	100%
CCN1CCC2(CC1)NC(=O)c1c(c3ccc(Cl)c(Cl)c3n1C)C2C#N (racemic)	RPS6KA6	thermal stability	–	DSF	10 µM	ΔTm	0 °C
O=C(NS(=O)(=O)c1ccc(NCC2CCOCC2)c([N+](=O)[O-])c1)c1ccc(N2CCN(Cc3ccc(C(F)(F)F)cc3-c3ccc(Cl)cc3)CC2)cc1Oc1cnc2[nH]ccc2c1	RPS6KA6 N-terminal kinase domain	cell-free assay	–	competition with immobilised ligand	1 µM	remaining binding	100%
COc1cc2ncnc(Nc3ccc(Oc4ccccc4)cc3C)c2cc1OC	RPS6KA6	enzyme activity	inhibitor	–	1 µM	inhibition	7%
Cc1ccc(C(=O)NCc2ccsc2)cc1C#Cc1cn(C(C)C)c2ncnc(N)c12	RPS6KA6	enzyme activity	inhibitor	–	1 µM	activity vs control	71%
C[S+]([O-])c1ccc(-c2nc(-c3ccncc3)c(-c3ccc(F)cc3)[nH]2)cc1 (centres unmarked)	RPS6KA6	cell-free assay	–	–	0.5 µM	remaining signal	110%
Cc1cc(NC(=O)c2cccc3cc(-c4cccc5[nH]nc(N)c45)ccc23)ccc1F	RPS6KA6	enzyme activity	inhibitor	–	0.1 µM	activity vs control	94%
CO[C@H]1CC[C@H](CNc2ccc(S(=O)(=O)NC(=O)c3ccc(N4CCN(CC5=C(c6ccc(Cl)cc6)CC(C)(C)CC5)CC4)cc3Oc3cnc4[nH]ccc4c3)cc2[N+](=O)[O-])CC1	RPS6KA6 C-terminal kinase domain	cell-free assay	–	competition with immobilised ligand	1 µM	remaining binding	81%
COc1ccc(COc2ccc(Cc3cnc(N)nc3N)cc2OC)cc1	RPS6KA6	cell-free assay	–	–	0.5 µM	remaining signal	101%
Cc1ccc(NC(=O)c2ccc(C)c(C(F)(F)F)c2)cc1C#Cc1nn(C2CCC(O)CC2)c2ncnc(N)c12 (centres unmarked)	RPS6KA6	cell-free assay	–	–	10 µM	remaining signal	44%
C[C@@H]1CCN(c2nccc(-c3cnn4ncccc34)n2)C1	RPS6KA6 C-terminal kinase domain	binding	–	competition with immobilised ligand	1 µM	remaining binding	66%
CCN(CC)CCNC(=O)c1c(C)[nH]c(/C=C2\C(=O)Nc3ccc(F)cc32)c1C	RPS6KA6	cell-free assay	–	–	0.5 µM	remaining signal	17.5%
N[C@H]1CCN(c2nccc(-c3cnn4ncccc34)n2)C1	RPS6KA6 N-terminal kinase domain	binding	–	competition with immobilised ligand	1 µM	remaining binding	100%
CC/C(=N\NC(=O)NCc1cccc(O)c1)c1ccc(O)c(C)c1O	RPS6KA6	enzyme activity	inhibitor	–	0.1 µM	inhibition	66.4%
